Published values of several laboratories.
Each line is one published result; the experiments were not run side by side.
Read-out: cell growth or viability

Cc1nc(Nc2ccc3c(c2)C(C)(C)C(=O)N3)c2ccccc2n1
IC50 (B16; MTT): 14.8 µM

C=CC(=O)c1cccnc1Nc1cc(C(F)(F)F)ccc1OC
GI50 (BXPC-3; SRB; 48 h): 6.19 µM

Nc1ccc(/C=C/C(=O)N2CCc3c(oc4c(-c5ccc(F)cc5)cc(-c5ccc(C(=O)N6C[C@@H]7[C@H](C6)C7(F)F)nn5)cc34)C2)cn1
IC50 (BXPC-3; CCK-8; 72 h): > 20 µM

COc1cc2c3c(n(CCCNCCO)c(=O)c2cc1OC)-c1nc2c(cc1C3=O)OCO2
IC50 (RD-ES; MTS; 72 h): 0.022 µM

C=CC(=O)NC1CCN(c2ncc3ncnc(Nc4ccc(Oc5ccc6c(c5)ncn6C)c(C)c4)c3n2)CC1
EC50 (JHH-4): 0.108 µM

Cc1nc(Nc2ccc3c(c2)/C(=C/c2ccccc2)C(=O)N3Cc2ccccc2)c2ccccc2n1
IC50 (B16; MTT): 15.1 µM

COc1cc2c3c(n(CCCn4ccnc4)c(=O)c2cc1OC)-c1nc2c(cc1C3=O)OCO2
IC50 (RD-ES; MTS; 72 h): 0.18 µM

Cc1nc(Nc2ccc3c(c2)/C(=C/c2ccccc2)C(=O)N3C)c2ccccc2n1
IC50 (B16; MTT): 3.56 µM

C=CC(=O)c1cccnc1Nc1cc(C(F)(F)F)ccc1OCc1ccccc1
GI50 (BXPC-3; SRB; 48 h): 11.6 µM

COc1cc2ncnc(N(C)c3ccc4c(c3)/C(=C/c3cccc(Cl)c3)C(=O)N4C)c2cc1OC
IC50 (B16; MTT): 2.51 µM

Nc1ccc(/C=C/C(=O)NCc2cc3cc(-c4ccc(C(=O)N5CCC(F)(F)CC5)cc4)cc(-c4ccc(F)cc4)c3o2)cn1
IC50 (BXPC-3; CCK-8; 72 h): > 20 µM

C=CC(=O)c1cccnc1Nc1cccc(C(F)(F)F)c1
GI50 (BXPC-3; SRB; 48 h): 17.5 µM
